# Laboratory results taken from ChEMBL document CHEMBL4270599, “Synthesis of a 3'-C-ethynyl-β-d-ribofuranose purine nucleoside library: Discovery of C7-deazapurine analogs as potent antiproliferative nucleosides” (Eur J Med Chem, 2018).
# pIC50: −log10 of the molar value.
# What was measured:
# NCI-H322M [1] = experiment: Cytotoxicity against human NCI-H322M cells after 48 hrs by SRB assay; assay type: functional
# LOX IMVI [2] = experiment: Cytotoxicity against human LOXIMVI cells after 48 hrs by SRB assay; assay type: functional
# SK-MEL-2 = experiment: Cytotoxicity against human SK-MEL-2 cells after 48 hrs by SRB assay; assay type: functional; details: SK-MEL-2, 48 h
# SN12C [3] = experiment: Cytotoxicity against human SN12C cells after 48 hrs by SRB assay; assay type: functional
# EKVX = experiment: Growth inhibition of human EKVX cells assessed as cell growth at 10^-8 M incubated for 48 hrs by sulforhodamine B assay relative to control; assay type: functional; details: read-out: Activity
# HOP-92 = experiment: Growth inhibition of human HOP92 cells assessed as cell growth at 10^-8 M incubated for 48 hrs by sulforhodamine B assay relative to control; assay type: functional; details: HOP-92, 48 h, read-out: Activity
# NCI-H322M [4] = experiment: Growth inhibition of human NCI-H322M cells assessed as cell growth at 10^-8 M incubated for 48 hrs by sulforhodamine B assay relative to control; assay type: functional; details: read-out: Activity
# HCC 2998 = experiment: Growth inhibition of human HCC2998 cells assessed as cell growth at 10^-8 M incubated for 48 hrs by sulforhodamine B assay relative to control; assay type: functional; details: HCC 2998, 48 h, read-out: Activity
# KM12 = experiment: Growth inhibition of human KM12 cells assessed as cell growth at 10^-8 M incubated for 48 hrs by sulforhodamine B assay relative to control; assay type: functional; details: KM12, 48 h, read-out: Activity
# SF-539 = experiment: Growth inhibition of human SF539 cells assessed as cell growth at 10^-8 M incubated for 48 hrs by sulforhodamine B assay relative to control; assay type: functional; details: SF-539, 48 h, read-out: Activity
# SNB-19 = experiment: Growth inhibition of human SNB19 cells assessed as cell growth at 10^-8 M incubated for 48 hrs by sulforhodamine B assay relative to control; assay type: functional; details: SNB-19, 48 h, read-out: Activity
# OVCAR-5 [5] = experiment: Growth inhibition of human OVCAR5 cells assessed as cell growth at 10^-8 M incubated for 48 hrs by sulforhodamine B assay relative to control; assay type: functional; details: OVCAR-5, 48 h, read-out: Activity
# A498 = experiment: Growth inhibition of human A498 cells assessed as cell growth at 10^-8 M incubated for 48 hrs by sulforhodamine B assay relative to control; assay type: functional; details: A498, 48 h, read-out: Activity
# SN12C [6] = experiment: Growth inhibition of human SN12C cells assessed as cell growth at 10^-8 M incubated for 48 hrs by sulforhodamine B assay relative to control; assay type: functional; details: read-out: Activity
# T47D = experiment: Growth inhibition of human T47D cells assessed as cell growth at 10^-8 M incubated for 48 hrs by sulforhodamine B assay relative to control; assay type: functional; details: read-out: Activity
# A549 = experiment: Growth inhibition of human A549/ATCC cells assessed as cell growth at 10^-7 M incubated for 48 hrs by sulforhodamine B assay relative to control; assay type: functional; details: A549, 48 h, read-out: Activity
# SNB-75 = experiment: Growth inhibition of human SNB75 cells assessed as cell growth at 10^-7 M incubated for 48 hrs by sulforhodamine B assay relative to control; assay type: functional; details: SNB-75, 48 h, read-out: Activity
# LOX IMVI [7] = experiment: Growth inhibition of human LOXIMVI cells assessed as cell growth at 10^-7 M incubated for 48 hrs by sulforhodamine B assay relative to control; assay type: functional; details: read-out: Activity
# MDA-MB-435 = experiment: Growth inhibition of human MDA-MB-435 cells assessed as cell growth at 10^-7 M incubated for 48 hrs by sulforhodamine B assay relative to control; assay type: functional; details: MDA-MB-435, 48 h, read-out: Activity
# MDA-MB-231 [8] = experiment: Growth inhibition of human MDA-MB-231 cells assessed as cell growth at 10^-7 M incubated for 48 hrs by sulforhodamine B assay relative to control; assay type: functional; details: MDA-MB-231, 48 h, read-out: Activity
# SR = experiment: Growth inhibition of human SR cells assessed as cell growth at 10^-6 M incubated for 48 hrs by sulforhodamine B assay relative to control; assay type: functional; details: read-out: Activity
# OVCAR-5 [9] = experiment: Growth inhibition of human OVCAR5 cells assessed as cell growth at 10^-6 M incubated for 48 hrs by sulforhodamine B assay relative to control; assay type: functional; details: OVCAR-5, 48 h, read-out: Activity
# NCI/ADR-RES = experiment: Growth inhibition of human NCI/ADR-RES cells assessed as cell growth at 10^-6 M incubated for 48 hrs by sulforhodamine B assay relative to control; assay type: functional; details: read-out: Activity
# MDA-MB-231 [10] = experiment: Growth inhibition of human MDA-MB-231 cells assessed as cell growth at 10^-6 M incubated for 48 hrs by sulforhodamine B assay relative to control; assay type: functional; details: MDA-MB-231, 48 h, read-out: Activity
# NCI-H226 [11] = experiment: Growth inhibition of human NCI-H226 cells assessed as cell growth at 10^-5 M incubated for 48 hrs by sulforhodamine B assay relative to control; assay type: functional; details: NCI-H226, 48 h, read-out: Activity
# OVCAR-4 = experiment: Growth inhibition of human OVCAR4 cells assessed as cell growth at 10^-5 M incubated for 48 hrs by sulforhodamine B assay relative to control; assay type: functional; details: OVCAR-4, 48 h, read-out: Activity
# MCF7 = experiment: Growth inhibition of human MCF7 cells assessed as cell growth at 10^-5 M incubated for 48 hrs by sulforhodamine B assay relative to control; assay type: functional; details: MCF7, 48 h, read-out: Activity
# NCI-H226 [12] = experiment: Growth inhibition of human NCI-H226 cells assessed as cell growth at 10^-4 M incubated for 48 hrs by sulforhodamine B assay relative to control; assay type: functional; details: NCI-H226, 48 h, read-out: Activity
# MDA-MB-231 [13] = experiment: Growth inhibition of human MDA-MB-231 cells assessed as cell growth at 10^-4 M incubated for 48 hrs by sulforhodamine B assay relative to control; assay type: functional; details: MDA-MB-231, 48 h, read-out: Activity
# UACC-62 [14] = experiment: Growth inhibition of human UACC62 cells assessed as cell growth at 10^-8 M incubated for 48 hrs by sulforhodamine B assay relative to control; assay type: functional; details: UACC-62, 48 h, read-out: Activity
# UACC-62 [15] = experiment: Growth inhibition of human UACC62 cells assessed as cell growth at 10^-7 M incubated for 48 hrs by sulforhodamine B assay relative to control; assay type: functional; details: UACC-62, 48 h, read-out: Activity
# HMEC-1 = experiment: Antiproliferative activity against HMEC1 cells after 4 days by Coulter counter method; assay type: cell-based; details: Homo sapiens, HMEC-1, 96 h
# Procedure, shortened: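 Primary HUVEC, primary HMVEC-d and the HMEC-1 line seeded at 20,000 cells/well in gelatin-coated plates in EC growth medium (EGM2). After overnight incubation, 5-fold compound dilutions added. Cells proliferated four days with compound, then trypsinized and counted by Coulter counter to derive IC₅₀.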
# [16] = read-out: pLC50 (the source's name) (converted)
# [17] = read-out: LC50 (the source's name)
structure (smiles),measurement,setting,value
C#C[C@@]1(O)[C@@H](CO)O[C@@H](n2cc(I)c3c(N)ncnc32)[C@@H]1O,GI50,NCI-H322M [1]; read-out: GI50,0.405 to 0.683 µM
same,TGI,NCI-H322M [1]; read-out: TGI,7.49 to 42.8 µM
same,CC50,NCI-H322M [1]; [16],> 100 µM
same,GI50,LOX IMVI [2]; read-out: GI50,0.0397 to 0.0812 µM
same,CC50,LOX IMVI [2]; [17],> 100 µM
same,TGI,LOX IMVI [2]; read-out: TGI,0.241 to 1.22 µM
same,GI50,SK-MEL-2; read-out: GI50,0.177 to 0.321 µM
same,CC50,SK-MEL-2; [17],7.77 to 100 µM
same,TGI,SK-MEL-2; read-out: TGI,1.59 to 1.95 µM
same,GI50,SN12C [3]; read-out: GI50,0.069 to 0.138 µM
same,TGI,SN12C [3]; read-out: TGI,> 100 µM
same,CC50,SN12C [3]; [16],> 100 µM
same,TGI,SN12C [3]; read-out: pTGI (converted),> 100 µM
same,growth at 0.01 µM,EKVX,79 to 90%
same,growth at 0.01 µM,HOP-92,58 to 74%
same,growth at 0.01 µM,NCI-H322M [4],75 to 86%
same,growth at 0.01 µM,HCC 2998,87 to 90%
same,growth at 0.01 µM,KM12,94 to 97%
same,growth at 0.01 µM,SF-539,89 to 102%
same,growth at 0.01 µM,SNB-19,88 to 92%
same,growth at 0.01 µM,OVCAR-5 [5],79 to 80%
same,growth at 0.01 µM,A498,88 to 102%
same,growth at 0.01 µM,SN12C [6],85 to 90%
same,growth at 0.01 µM,T47D,13 to 44%
same,growth at 0.1 µM,A549,69 to 80%
same,growth at 0.1 µM,SNB-75,81 to 83%
same,growth at 0.1 µM,LOX IMVI [7],27 to 46%
same,growth at 0.1 µM,MDA-MB-435,66 to 73%
same,growth at 0.1 µM,MDA-MB-231 [8],60%
same,growth at 1 µM,SR,21 to 24%
same,growth at 1 µM,OVCAR-5 [9],43 to 64%
same,growth at 1 µM,NCI/ADR-RES,4 to 7%
same,growth at 1 µM,MDA-MB-231 [10],17 to 27%
same,growth at 10 µM,NCI-H226 [11],6 to 10%
same,growth at 10 µM,OVCAR-4,9 to 13%
same,growth at 10 µM,MCF7,1 to 5%
same,growth at 100 µM,NCI-H226 [12],4 to 16%
same,growth at 100 µM,MDA-MB-231 [13],11 to 12%
same,growth at 0.01 µM,UACC-62 [14],95%
same,growth at 0.1 µM,UACC-62 [15],81 to 84%
same,pIC50,HMEC-1,7.74
